{"source": "ChEMBL document CHEMBL1250442", "about": "“Inhibiting gene expression at transcription start sites in chromosomal DNA with antigene RNAs” (Nat Chem Biol, 2005)", "key": {"T47D [1]": {"test_system": "T47D", "test": "Inhibition of PR-A mRNA gene expression in human T47D cells at 100 nM by syber green assay", "type": "functional", "summary_of_the_method": "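T47D cells plated at 80,000/well without antibiotics two days before Oligofectamine transfection with agRNA duplex (25 or 100 nM final); medium changed at 24 h, harvest day 5 unless stated otherwise. TRIzol total RNA; PR mRNA by real-time PCR with SYBR Green: 50 °C 2 min, 95 °C 10 min, 40 cycles 95 °C 15 s/60 °C 1 min.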"}, "T47D [2]": {"test_system": "T47D", "test": "Inhibition of PR-A gene expression in human T47D cells at 25 nM by syber green assay in presence of 10 nM estradiol", "type": "functional, cell-based"}, "T47D [3]": {"test_system": "T47D", "test": "Inhibition of cyclooxygenase-2 expression in human T47D cells at 25 nM by syber green assay", "type": "functional, cell-based"}, "T47D [4]": {"test_system": "T47D", "test": "Inhibition of PR-B mRNA gene expression in human T47D cells at 100 nM by syber green assay", "type": "functional", "summary_of_the_method": "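T47D cells in RPMI-1640 with 10% FBS, NEAA, insulin, 37 °C, 5% CO2. Plated two days before transfection without antibiotics. Oligofectamine-mediated duplex RNA transfection at 100 nM final, medium changed at 24 h, harvest five days post-transfection. Total RNA extracted with TRIzol. hPR mRNA quantified by SYBR Green qPCR: 50 °C 2 min, 95 °C 10 min, then 40 cycles of 95 °C 15 s / 60 °C 1 min.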"}, "T47D [5]": {"test_system": "T47D", "test": "Inhibition of PR-B gene expression in human T47D cells at 25 nM by syber green assay in presence of 10 nM estradiol", "type": "functional, cell-based"}, "T47D [6]": {"test_system": "T47D", "test": "Inhibition of major vault protein expression in human T47D cells at 100 nM by syber green assay", "type": "functional, cell-based"}, "T47D [7]": {"test_system": "T47D", "test": "Inhibition of androgen receptor expression in human T47D cells after 12 days at 100 nM by syber green assay", "type": "functional, cell-based", "summary_of_the_method": "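AR expression in T47D cells, grown in RPMI-1640 with 10% FBS, NEAA and insulin. Plated antibiotic-free two days before Oligofectamine transfection with 100 nM duplex RNA; medium replaced after 24 h. TRIzol total RNA. SYBR Green real-time PCR: 50 °C 2 min, 95 °C 10 min, 40 cycles of 95 °C 15 s and 60 °C 1 min.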"}}, "note": "The source made the active and inactive calls. The calls are words filed in the database; no cut-off is given here.", "data": [{"smiles": "Cc1cn(CC(=O)N(CCNC(=O)CN(CCNC(=O)CN(CCNC(=O)CN(CCNC(=O)CN(CCNC(=O)CN(CCNC(=O)CN(CCNC(=O)CN(CCNC(=O)CN(CCNC(=O)CN(CCNC(=O)CN(CCNC(=O)CN(CCNC(=O)CN(CCNC(=O)CN(CCNC(=O)CN(CCNC(=O)CN(CCNC(=O)CN(CCNC(=O)CN(CCNC(=O)CN(CCNC(=O)CN(CCNC(=O)CN)C(=O)Cn2ccc(=O)[nH]c2=O)C(=O)Cn2ccc(N)nc2=O)C(=O)Cn2cnc3c(=O)[nH]c(N)nc32)C(=O)Cn2cnc3c(=O)[nH]c(N)nc32)C(=O)Cn2ccc(=O)[nH]c2=O)C(=O)Cn2ccc(=O)[nH]c2=O)C(=O)Cn2cnc3c(N)ncnc32)C(=O)Cn2cnc3c(=O)[nH]c(N)nc32)C(=O)Cn2ccc(N)nc2=O)C(=O)Cn2cnc3c(=O)[nH]c(N)nc32)C(=O)Cn2cnc3c(N)ncnc32)C(=O)Cn2ccc(N)nc2=O)C(=O)Cn2ccc(N)nc2=O)C(=O)Cn2cnc3c(N)ncnc32)C(=O)Cn2cnc3c(N)ncnc32)C(=O)Cn2ccc(=O)[nH]c2=O)C(=O)Cn2ccc(=O)[nH]c2=O)C(=O)Cn2cnc3c(N)ncnc32)C(=O)Cn2ccc(=O)[nH]c2=O)CC(=O)NCCN(CC(=O)NCC(=O)O)C(=O)Cn2cc(C)c(=O)[nH]c2=O)c(=O)[nH]c1=O", "values": [{"measurement": "inhibition at 0.1 µM", "setting": "T47D [1]", "result": 71, "unit": "%"}, {"measurement": "inhibition", "setting": "T47D [2]", "result": "Active"}, {"measurement": "inhibition", "setting": "T47D [3]", "result": "Active"}, {"measurement": "inhibition at 0.1 µM", "setting": "T47D [4]", "result": 71, "unit": "%"}]}, {"smiles": "Cc1cn(CC(=O)N(CCNC(=O)CN(CCNC(=O)CN(CCNC(=O)CN(CCNC(=O)CN(CCNC(=O)CN(CCNC(=O)CN(CCNC(=O)CN(CCNC(=O)CN(CCNC(=O)CN(CCNC(=O)CN(CCNC(=O)CN(CCNC(=O)CN(CCNC(=O)CN(CCNC(=O)CN(CCNC(=O)CN(CCNC(=O)CN(CCNC(=O)CN(CCNC(=O)CN(CCNC(=O)CN(CCNC(=O)CN)C(=O)Cn2ccc(=O)[nH]c2=O)C(=O)Cn2ccc(=O)[nH]c2=O)C(=O)Cn2cnc3c(N)ncnc32)C(=O)Cn2cnc3c(=O)[nH]c(N)nc32)C(=O)Cn2ccc(N)nc2=O)C(=O)Cn2cnc3c(=O)[nH]c(N)nc32)C(=O)Cn2cnc3c(N)ncnc32)C(=O)Cn2ccc(N)nc2=O)C(=O)Cn2ccc(N)nc2=O)C(=O)Cn2cnc3c(N)ncnc32)C(=O)Cn2cnc3c(N)ncnc32)C(=O)Cn2ccc(=O)[nH]c2=O)C(=O)Cn2ccc(=O)[nH]c2=O)C(=O)Cn2cnc3c(=O)[nH]c(N)nc32)C(=O)Cn2ccc(=O)[nH]c2=O)C(=O)Cn2ccc(N)nc2=O)C(=O)Cn2cnc3c(N)ncnc32)C(=O)Cn2ccc(=O)[nH]c2=O)C(=O)Cn2cnc3c(N)ncnc32)CC(=O)NCCN(CC(=O)NCC(=O)O)C(=O)Cn2cc(C)c(=O)[nH]c2=O)c(=O)[nH]c1=O", "values": [{"measurement": "inhibition at 0.1 µM", "setting": "T47D [1]", "result": 81, "unit": "%"}, {"measurement": "inhibition", "setting": "T47D [2]", "result": "Active"}, {"measurement": "inhibition", "setting": "T47D [3]", "result": "Active"}, {"measurement": "inhibition at 0.1 µM", "setting": "T47D [4]", "result": 81, "unit": "%"}]}, {"smiles": "Cc1cn(CC(=O)N(CCNC(=O)CN(CCNC(=O)CN(CCNC(=O)CN(CCNC(=O)CN(CCNC(=O)CN(CCNC(=O)CN(CCNC(=O)CN(CCNC(=O)CN(CCNC(=O)CN(CCNC(=O)CN(CCNC(=O)CN(CCNC(=O)CN(CCNC(=O)CN(CCNC(=O)CN(CCNC(=O)CN(CCNC(=O)CN(CCNC(=O)CN(CCNC(=O)CN(CCNC(=O)CN(CCNC(=O)CN)C(=O)Cn2cnc3c(N)ncnc32)C(=O)Cn2cnc3c(=O)[nH]c(N)nc32)C(=O)Cn2cnc3c(=O)[nH]c(N)nc32)C(=O)Cn2ccc(N)nc2=O)C(=O)Cn2cnc3c(N)ncnc32)C(=O)Cn2cnc3c(=O)[nH]c(N)nc32)C(=O)Cn2cnc3c(=O)[nH]c(N)nc32)C(=O)Cn2cnc3c(=O)[nH]c(N)nc32)C(=O)Cn2ccc(=O)[nH]c2=O)C(=O)Cn2cnc3c(=O)[nH]c(N)nc32)C(=O)Cn2cnc3c(N)ncnc32)C(=O)Cn2cnc3c(=O)[nH]c(N)nc32)C(=O)Cn2cnc3c(N)ncnc32)C(=O)Cn2cnc3c(=O)[nH]c(N)nc32)C(=O)Cn2ccc(=O)[nH]c2=O)C(=O)Cn2ccc(=O)[nH]c2=O)C(=O)Cn2ccc(N)nc2=O)C(=O)Cn2ccc(N)nc2=O)C(=O)Cn2ccc(N)nc2=O)CC(=O)NCCN(CC(=O)NCC(=O)O)C(=O)Cn2cc(C)c(=O)[nH]c2=O)c(=O)[nH]c1=O", "values": [{"measurement": "inhibition at 0.1 µM", "setting": "T47D [1]", "result": 81, "unit": "%"}, {"measurement": "inhibition", "setting": "T47D [5]", "result": "Active"}, {"measurement": "inhibition", "setting": "T47D [6]", "result": "Active"}, {"measurement": "inhibition", "setting": "T47D [2]", "result": "Active"}, {"measurement": "inhibition at 0.1 µM", "setting": "T47D [4]", "result": 81, "unit": "%"}]}, {"smiles": "Cc1cn(CC(=O)N(CCNC(=O)CN(CCNC(=O)CN(CCNC(=O)CN(CCNC(=O)CN(CCNC(=O)CN(CCNC(=O)CN(CCNC(=O)CN(CCNC(=O)CN(CCNC(=O)CN(CCNC(=O)CN(CCNC(=O)CN(CCNC(=O)CN(CCNC(=O)CN(CCNC(=O)CN(CCNC(=O)CN(CCNC(=O)CN(CCNC(=O)CN(CCNC(=O)CN(CCNC(=O)CN(CCNC(=O)CN)C(=O)Cn2ccc(N)nc2=O)C(=O)Cn2cnc3c(N)ncnc32)C(=O)Cn2ccc(N)nc2=O)C(=O)Cn2ccc(N)nc2=O)C(=O)Cn2ccc(=O)[nH]c2=O)C(=O)Cn2ccc(N)nc2=O)C(=O)Cn2ccc(N)nc2=O)C(=O)Cn2ccc(N)nc2=O)C(=O)Cn2cnc3c(N)ncnc32)C(=O)Cn2cnc3c(=O)[nH]c(N)nc32)C(=O)Cn2ccc(N)nc2=O)C(=O)Cn2cnc3c(=O)[nH]c(N)nc32)C(=O)Cn2ccc(N)nc2=O)C(=O)Cn2ccc(N)nc2=O)C(=O)Cn2ccc(N)nc2=O)C(=O)Cn2ccc(N)nc2=O)C(=O)Cn2ccc(N)nc2=O)C(=O)Cn2ccc(=O)[nH]c2=O)C(=O)Cn2ccc(N)nc2=O)CC(=O)NCCN(CC(=O)NCC(=O)O)C(=O)Cn2cc(C)c(=O)[nH]c2=O)c(=O)[nH]c1=O", "values": [{"measurement": "inhibition at 0.1 µM", "setting": "T47D [1]", "result": 100, "unit": "%"}, {"measurement": "inhibition", "setting": "T47D [7]", "result": "Active"}, {"measurement": "inhibition", "setting": "T47D [5]", "result": "Active"}, {"measurement": "inhibition", "setting": "T47D [2]", "result": "Active"}, {"measurement": "inhibition at 0.1 µM", "setting": "T47D [4]", "result": 100, "unit": "%"}]}, {"smiles": "Cc1cn(CC(=O)N(CCNC(=O)CN(CCNC(=O)CN(CCNC(=O)CN(CCNC(=O)CN(CCNC(=O)CN(CCNC(=O)CN(CCNC(=O)CN(CCNC(=O)CN(CCNC(=O)CN(CCNC(=O)CN(CCNC(=O)CN(CCNC(=O)CN(CCNC(=O)CN(CCNC(=O)CN(CCNC(=O)CN(CCNC(=O)CN(CCNC(=O)CN(CCNC(=O)CN(CCNC(=O)CN(CCNC(=O)CN)C(=O)Cn2cnc3c(=O)[nH]c(N)nc32)C(=O)Cn2ccc(N)nc2=O)C(=O)Cn2ccc(=O)[nH]c2=O)C(=O)Cn2ccc(N)nc2=O)C(=O)Cn2ccc(=O)[nH]c2=O)C(=O)Cn2ccc(N)nc2=O)C(=O)Cn2ccc(N)nc2=O)C(=O)Cn2cnc3c(N)ncnc32)C(=O)Cn2ccc(N)nc2=O)C(=O)Cn2ccc(N)nc2=O)C(=O)Cn2ccc(=O)[nH]c2=O)C(=O)Cn2ccc(N)nc2=O)C(=O)Cn2ccc(N)nc2=O)C(=O)Cn2ccc(N)nc2=O)C(=O)Cn2cnc3c(N)ncnc32)C(=O)Cn2cnc3c(=O)[nH]c(N)nc32)C(=O)Cn2ccc(N)nc2=O)C(=O)Cn2cnc3c(=O)[nH]c(N)nc32)C(=O)Cn2ccc(N)nc2=O)CC(=O)NCCN(CC(=O)NCC(=O)O)C(=O)Cn2cc(C)c(=O)[nH]c2=O)c(=O)[nH]c1=O", "values": [{"measurement": "inhibition at 0.1 µM", "setting": "T47D [1]", "result": 92, "unit": "%"}, {"measurement": "inhibition", "setting": "T47D [7]", "result": "Active"}, {"measurement": "inhibition", "setting": "T47D [5]", "result": "Active"}, {"measurement": "inhibition", "setting": "T47D [2]", "result": "Active"}, {"measurement": "inhibition at 0.1 µM", "setting": "T47D [4]", "result": 92, "unit": "%"}]}, {"smiles": "Cc1cn(CC(=O)N(CCNC(=O)CN(CCNC(=O)CN(CCNC(=O)CN(CCNC(=O)CN(CCNC(=O)CN(CCNC(=O)CN(CCNC(=O)CN(CCNC(=O)CN(CCNC(=O)CN(CCNC(=O)CN(CCNC(=O)CN(CCNC(=O)CN(CCNC(=O)CN(CCNC(=O)CN(CCNC(=O)CN(CCNC(=O)CN(CCNC(=O)CN(CCNC(=O)CN(CCNC(=O)CN(CCNC(=O)CN)C(=O)Cn2cnc3c(=O)[nH]c(N)nc32)C(=O)Cn2cnc3c(=O)[nH]c(N)nc32)C(=O)Cn2cnc3c(=O)[nH]c(N)nc32)C(=O)Cn2cnc3c(=O)[nH]c(N)nc32)C(=O)Cn2ccc(N)nc2=O)C(=O)Cn2cnc3c(=O)[nH]c(N)nc32)C(=O)Cn2ccc(N)nc2=O)C(=O)Cn2ccc(=O)[nH]c2=O)C(=O)Cn2cnc3c(=O)[nH]c(N)nc32)C(=O)Cn2cnc3c(=O)[nH]c(N)nc32)C(=O)Cn2cnc3c(=O)[nH]c(N)nc32)C(=O)Cn2cnc3c(N)ncnc32)C(=O)Cn2cnc3c(=O)[nH]c(N)nc32)C(=O)Cn2cnc3c(=O)[nH]c(N)nc32)C(=O)Cn2ccc(=O)[nH]c2=O)C(=O)Cn2cnc3c(=O)[nH]c(N)nc32)C(=O)Cn2cnc3c(=O)[nH]c(N)nc32)C(=O)Cn2cnc3c(N)ncnc32)C(=O)Cn2cnc3c(=O)[nH]c(N)nc32)CC(=O)NCCN(CC(=O)NCC(=O)O)C(=O)Cn2cc(C)c(=O)[nH]c2=O)c(=O)[nH]c1=O", "values": [{"measurement": "inhibition at 0.1 µM", "setting": "T47D [1]", "result": 39, "unit": "%"}, {"measurement": "inhibition", "setting": "T47D [7]", "result": "Active"}, {"measurement": "inhibition", "setting": "T47D [5]", "result": "Active"}, {"measurement": "inhibition", "setting": "T47D [2]", "result": "Active"}, {"measurement": "inhibition at 0.1 µM", "setting": "T47D [4]", "result": 39, "unit": "%"}]}]}
